Calls of active or inactive are those of the source. The calls are words filed in the database; no cut-off is given here.
Key:
Rattus norvegicus [1] = assay: In vivo evaluation for DOPA accumulation in the limbic system in male rats at highest test dose of 50 uM/Kg (sc); inactive; format: functional, organism-based
Method in brief: (§1)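 Male Sprague-Dawley rats were pretreated with reserpine 5 mg/kg sc 18 h before dosing. DOPA and 5-HTP in limbic system, striatum and hemispheres were measured by HPLC with electrochemical detection. Dose-response curves used 4–6 dose levels (n = 4) for each region; ED50 was estimated graphically. Partial responses are given as the maximal % reduction at the highest dose tested.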

Rattus norvegicus [2] = assay: In vivo evaluation for DOPA accumulation in the corpus striatum in male rats at highest test dose of 50 uM/Kg (sc); inactive; format: functional, organism-based; method in brief: as §1
D(2) dopamine receptor [3] = molecular target: D(2) dopamine receptor (Rattus norvegicus, UniProt P61169); assay: Displacement of [3H]spiperone from dopamine receptor D2
Method in brief: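 Rat striatal membranes in 50 mM potassium phosphate buffer (3 mg original tissue) incubated with 0.5 nM [3H]spiperone for 10 min at 37 °C. Nonspecific binding was defined with 10 μM 6,7-ADTN. Ki was calculated by Cheng–Prusoff; triplicates, 3–7 experiments.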

Rattus norvegicus [4] = organism: Rattus norvegicus; assay: Compound was tested for 5-HT behavioral response in reserpine pretreated rats; +5HT syndrome; format: functional, organism-based
Method in brief: (§2)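 Male Sprague-Dawley rats (200–300 g) were given reserpine 5 mg/kg sc 18 h before testing, then the test drug sc in the neck (n = 4). Motor activity was recorded by photocells for 30 min, with gross behaviour observed throughout. 5-HT syndrome: flat body posture, extended limbs, reciprocal forepaw treading. DA response: locomotion and stereotypies.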

Rattus norvegicus [5] = assay: In vivo evaluation for 5-HTP accumulation in the hemispheres in male rats (sc); format: functional; method in brief: as §1
Rattus norvegicus [6] = assay: In vivo evaluation for DOPA accumulation in the hemispheres in male rats at highest test dose of 50 uM/Kg (sc); inactive; format: functional, organism-based; method in brief: as §1
Rattus norvegicus [7] = assay: In vivo evaluation for 5-HTP accumulation in the limbic system in male rats (sc); format: functional; method in brief: as §1
Rattus norvegicus [8] = assay: In vivo evaluation for 5-HTP accumulation in the corpus striatum in male rats (sc); format: functional; method in brief: as §1
Rattus norvegicus [9] = assay: In vivo evaluation for DOPA accumulation in the limbic system in male rats (sc); format: functional; method in brief: as §1
Rattus norvegicus [10] = assay: Maximal reduction in percent (Partial response) of DOPA accumulation rat lhemispheres at highest test dose of 2.0 uM/Kg (sc); format: functional; method in brief: as §1
Rattus norvegicus [11] = organism: Rattus norvegicus; assay: Compound was tested for 5HT, Dopamine agonist mediated response in reserpine pretreated rats; mix DA, 5-HT syndrome; format: functional, organism-based; method in brief: as §2
Rattus norvegicus [12] = assay: In vivo evaluation for DOPA accumulation in the corpus striatum in male rats (sc); format: functional; method in brief: as §1
Rattus norvegicus [13] = organism: Rattus norvegicus; assay: Maximal reduction in percent (Partial response) of DOPA accumulation rat limbic system at highest test dose; inactive; format: functional, organism-based
Rattus norvegicus [14] = assay: In vivo evaluation for 5-HTP accumulation in the limbic system in male rats (po); format: functional; method in brief: as §1
[15] = molecular target: T1, 5-hydroxytryptamine receptor 1A (Mus musculus, UniProt Q64264); assay: In vitro binding affinity against 5-hydroxytryptamine 1A receptor using [3H]-8-OH-DPAT as radioligand in CHO cells (sc); format: cell-based, Cricetulus griseus
T1 sequence (Q64264 whole entry): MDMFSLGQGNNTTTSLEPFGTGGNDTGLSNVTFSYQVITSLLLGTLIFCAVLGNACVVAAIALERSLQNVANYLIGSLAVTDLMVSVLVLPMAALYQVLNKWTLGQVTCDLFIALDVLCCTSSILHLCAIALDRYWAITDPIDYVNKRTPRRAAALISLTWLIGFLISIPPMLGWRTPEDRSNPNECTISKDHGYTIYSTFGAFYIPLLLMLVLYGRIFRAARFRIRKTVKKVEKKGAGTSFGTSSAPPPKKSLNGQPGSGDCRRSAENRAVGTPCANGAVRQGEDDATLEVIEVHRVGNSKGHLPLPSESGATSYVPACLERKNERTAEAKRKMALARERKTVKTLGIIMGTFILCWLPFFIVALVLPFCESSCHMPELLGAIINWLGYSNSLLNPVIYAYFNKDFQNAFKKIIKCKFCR

[16] = Maximum concentration of the drug at 10 umol/dg administered perorally; format: ADME, organism-based; set-up: route oral; conditions: in vivo, po
Method in brief: (§3)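 Male Sprague-Dawley rats (300 g) with arterial catheters were dosed 24 h after surgery; orally dosed rats were starved 18 h beforehand. Blood was sampled at intervals up to 12 h and analysed by HPLC with fluorescence detection (ex 285, em 365) or by GC/MS. Cmax is in pmol/mL and tmax in min, mean ± SEM, n = 4–6.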

Rattus norvegicus [17] = assay: Maximal reduction in percent (Partial response) of DOPA accumulation rat limbic system at highest test dose of 12.5 uM/Kg (sc); format: functional
[18] = Maximum concentration of the drug at 2 umol/dg administered intravenously; format: ADME, organism-based; set-up: route intravenous; conditions: in vivo, iv; method in brief: as §3
[19] = Ratio of ED50 values when the compound was administered subcutaneously to that of peroral administration; format: ADME
Method in brief: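 Male Sprague-Dawley rats (200–300 g) pretreated with reserpine (5 mg/kg sc, 18 h earlier). Compound given sc or po. 5-HTP accumulation in the limbic system was measured by HPLC with electrochemical detection. ED50 values came from dose-response curves of 4–6 dose levels (n = 4), and the sc ED50 was divided by the po ED50.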

Rattus norvegicus [20] = assay: Maximal reduction in percent (Partial response) of DOPA accumulation rat corpus striatum at highest test dose of 12.5 uM/Kg (sc); format: functional; method in brief: as §1
Rattus norvegicus [21] = assay: In vivo evaluation for 5-HTP accumulation in the hemispheres in male rats (po); format: functional; method in brief: as §1
Rattus norvegicus [22] = assay: In vivo evaluation for 5-HTP accumulation in the corpus striatum in male rats (po); format: functional; method in brief: as §1
D(2) dopamine receptor [23] = molecular target: D(2) dopamine receptor (Homo sapiens, UniProt P14416); assay: In vitro binding affinity against dopamine receptor D2 using [3H]raclopride as radioligand in CHO cells (sc); format: cell-based, Cricetulus griseus
[24] = molecular target: T2, 5-hydroxytryptamine receptor 1A (Rattus norvegicus, UniProt P19327); assay: In vitro binding affinity against 5-hydroxytryptamine 1A receptor using [3H]8-OH-DPAT
T2 sequence (P19327 whole entry): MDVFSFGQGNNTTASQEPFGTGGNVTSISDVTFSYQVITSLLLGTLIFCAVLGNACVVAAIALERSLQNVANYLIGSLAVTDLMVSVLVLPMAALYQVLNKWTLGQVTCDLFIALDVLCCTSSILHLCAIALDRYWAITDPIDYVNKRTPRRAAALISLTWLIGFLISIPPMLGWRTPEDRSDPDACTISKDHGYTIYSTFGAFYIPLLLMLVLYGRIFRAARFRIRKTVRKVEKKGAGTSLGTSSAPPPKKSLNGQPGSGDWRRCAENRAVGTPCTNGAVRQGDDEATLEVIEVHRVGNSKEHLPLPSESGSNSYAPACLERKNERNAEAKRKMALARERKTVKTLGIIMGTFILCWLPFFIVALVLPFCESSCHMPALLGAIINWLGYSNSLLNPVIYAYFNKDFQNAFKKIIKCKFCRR
Method in brief: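 Rat whole-brain membranes (brainstem and cerebellum removed) in 50 mM Tris pH 8.0 containing NaCl, CaCl2, MgCl2 and 10 μM pargyline, 10 mg tissue per tube. Nonspecific binding was defined with 10 μM 5-HT. IC50 was taken by semi-log linear regression and Ki by Cheng–Prusoff; triplicates.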

[25] = Area under curve at 10 uM/dg administered perorally; format: ADME; conditions: po
Method in brief: (§4)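 Male Sprague-Dawley rats (300 g) carrying arterial catheters, used 24 h after surgery; animals dosed orally were starved 18 h beforehand. Blood was sampled at intervals up to 12 h after dosing. Drug levels were measured by HPLC with fluorescence detection (ex 285, em 365) or by GC/MS, calibrated against spiked blank blood. AUC was taken from concentration-time curves; n = 4–6.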

Rattus norvegicus [26] = organism: Rattus norvegicus; assay: Maximal reduction in percent (Partial response) of DOPA accumulation rat hemispheres at highest test dose; inactive; format: functional, organism-based; method in brief: as §1
Rattus norvegicus [27] = organism: Rattus norvegicus; assay: Maximal reduction in percent (Partial response) of DOPA accumulation rat corpus striatum at highest test dose; inactive; format: functional, organism-based; method in brief: as §1
[28] = Half life of compound at 2 uM/dg administered intravenously; format: ADME, organism-based; conditions: in vivo, iv; method in brief: as §4
[29] = Area under curve at 2 uM/dg administered intravenously; format: ADME; conditions: iv; method in brief: as §4
Rattus norvegicus [30] = assay: In vivo evaluation for DOPA accumulation in the hemispheres in male rats at highest test dose; inactive; format: functional, organism-based; method in brief: as §1
[31] = Time taken to reach the maximum concentration of compound at 2 uM/dg administered intravenously; format: ADME, organism-based; conditions: in vivo, iv; method in brief: as §3
[32] = Bioavailability in rat; format: ADME, organism-based; conditions: in vivo
Method in brief: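 Blood was drawn at intervals up to 12 h and assayed by HPLC-fluorescence or GC/MS against spiked blank-blood standards. F is the ratio of oral to intravenous areas under the blood concentration-time curves; n = 4–6.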

Rattus norvegicus [33] = assay: Maximal reduction in percent (Partial response) of DOPA accumulation rat limbic system at highest test dose of 3.1 uM/Kg (sc); format: functional
Rattus norvegicus [34] = assay: In vivo evaluation for DOPA accumulation in the hemispheres in male rats at highest dose tested; inactive; format: functional, organism-based; method in brief: as §1
Rattus norvegicus [35] = assay: Maximal reduction in percent (Partial response) of DOPA accumulation rat corpus striatum at highest test dose of 3.1 uM/Kg (sc); format: functional; method in brief: as §1
Rattus norvegicus [36] = assay: Maximal reduction in percent (Partial response) of DOPA accumulation rat lhemispheres at highest test dose of 12.5 umol/kg (sc); format: functional; method in brief: as §1

Sequence of D(2) dopamine receptor (Rattus norvegicus, UniProt P61169) (P61169 whole entry): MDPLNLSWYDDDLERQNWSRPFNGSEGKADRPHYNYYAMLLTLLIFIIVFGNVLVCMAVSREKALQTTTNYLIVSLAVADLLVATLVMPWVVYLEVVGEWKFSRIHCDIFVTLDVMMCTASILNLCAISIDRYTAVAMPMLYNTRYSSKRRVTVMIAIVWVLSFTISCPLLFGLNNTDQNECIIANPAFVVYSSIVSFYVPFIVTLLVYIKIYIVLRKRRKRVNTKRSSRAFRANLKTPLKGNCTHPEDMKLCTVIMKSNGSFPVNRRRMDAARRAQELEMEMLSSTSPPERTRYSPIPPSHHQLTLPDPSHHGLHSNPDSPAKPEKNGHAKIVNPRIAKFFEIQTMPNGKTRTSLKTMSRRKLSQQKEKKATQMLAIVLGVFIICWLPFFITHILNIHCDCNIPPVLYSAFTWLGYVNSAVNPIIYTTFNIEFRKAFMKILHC
Sequence of D(2) dopamine receptor (Homo sapiens, UniProt P14416) (P14416 whole entry): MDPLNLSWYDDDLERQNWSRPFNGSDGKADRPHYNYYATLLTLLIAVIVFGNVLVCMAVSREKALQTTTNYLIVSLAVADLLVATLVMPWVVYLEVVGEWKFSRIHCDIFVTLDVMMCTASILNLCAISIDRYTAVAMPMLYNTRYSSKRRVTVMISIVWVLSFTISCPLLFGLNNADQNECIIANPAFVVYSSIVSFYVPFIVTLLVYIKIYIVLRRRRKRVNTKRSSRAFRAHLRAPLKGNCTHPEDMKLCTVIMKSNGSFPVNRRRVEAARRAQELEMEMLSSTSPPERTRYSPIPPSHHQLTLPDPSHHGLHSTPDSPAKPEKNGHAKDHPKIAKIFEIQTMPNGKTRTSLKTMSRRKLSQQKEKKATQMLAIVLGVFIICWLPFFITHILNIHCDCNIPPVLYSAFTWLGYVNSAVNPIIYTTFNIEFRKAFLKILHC

Row | SMILES | ED50 (Rattus norvegicus [1]) | ED50 (Rattus norvegicus [2]) | Ki (D(2) dopamine receptor [3]) [nM] | Behavioral response (Rattus norvegicus [4]) | ED50 (Rattus norvegicus [5]) [µmol/kg] | ED50 (Rattus norvegicus [6]) | ED50 (Rattus norvegicus [7]) [µmol/kg] | ED50 (Rattus norvegicus [8]) [µmol/kg] | ED50 (Rattus norvegicus [9]) [µmol/kg] | Behavioral response (Rattus norvegicus [11]) | ED50 (Rattus norvegicus [12]) [µmol/kg] | further results
1 | CCCN(CCC)[C@@H]1CCc2cccc(O)c2C1 | inactive | inactive | 826 | Active | 0.05 | inactive | 0.036 | 0.047 |  |  |  | 
2 | CN(C)[C@@H]1CCc2ccc3[nH]ccc3c2C1 |  |  |  |  | 0.4 |  | 0.4 | 0.1 | 0.3 | Active | 0.4 | Reduction (Rattus norvegicus [10]): 30%
3 | CCCN(CCC)[C@H]1CCc2ccc3[nH]cc(C(C)=O)c3c2C1 |  |  | 3590 | Active | 0.095 |  | 0.09 | 0.08 |  |  |  | ED50 (Rattus norvegicus [13]): inactive; ED50 (Rattus norvegicus [14]): 0.5 µmol/kg; Ki [15]: 0.2 nM; Cmax [16]: 606 pM ml-1; Reduction (Rattus norvegicus [17]): 37%; Cmax [18]: 849 pM ml-1; Ratio [19]: 18; Reduction (Rattus norvegicus [20]): 25%; ED50 (Rattus norvegicus [21]): 1.1 µmol/kg; ED50 (Rattus norvegicus [22]): 1.1 µmol/kg; Ki (D(2) dopamine receptor [23]): 423 nM; Ki [24]: 2 nM; AUC [25]: 2224 pM/h/g; ED50 (Rattus norvegicus [26]): inactive; ED50 (Rattus norvegicus [27]): inactive; half-life at 2 µM [28]: 60 min; AUC [29]: 607 pM/h/g; ED50 (Rattus norvegicus [30]): inactive; Tmax at 2 µM [31]: 2 min; bioavailability [32]: 72%
4 | CCCN(CCC)[C@H]1CCc2ccc3[nH]ccc3c2C1 |  |  | 146 |  | 0.2 |  | 0.16 | 0.3 |  | Active |  | Reduction (Rattus norvegicus [33]): 31%; ED50 (Rattus norvegicus [34]): inactive; Reduction (Rattus norvegicus [35]): 37%
5 | CCCN(CCC)C1CCc2ccc3[nH]ccc3c2C1 (racemic) |  |  | 156 |  | 0.11 |  | 0.1 | 0.08 | 0.18 | Active | 0.28 | Reduction (Rattus norvegicus [36]): 22%
6 | CCCN(CCC)[C@H]1CCc2cccc(O)c2C1 | inactive | inactive | 5070 | Active | 0.077 | inactive | 0.061 | 0.065 |  |  |  | 
